Reference: publication PMC11455621 (Structure (London, England : 1993), 2024)
Changes are numbered by the printed parent chain.

What was measured:
HsFN3K [1] = molecular target: T1, HsFN3K (Homo sapiens, UniProt Q9H479); assay: Differential scanning fluorimetry; type: binding; conditions: DSF; for Tm increase versus HsFN3K alone: single ligand 250 μM
T1 sequence (Q9H479 1-309): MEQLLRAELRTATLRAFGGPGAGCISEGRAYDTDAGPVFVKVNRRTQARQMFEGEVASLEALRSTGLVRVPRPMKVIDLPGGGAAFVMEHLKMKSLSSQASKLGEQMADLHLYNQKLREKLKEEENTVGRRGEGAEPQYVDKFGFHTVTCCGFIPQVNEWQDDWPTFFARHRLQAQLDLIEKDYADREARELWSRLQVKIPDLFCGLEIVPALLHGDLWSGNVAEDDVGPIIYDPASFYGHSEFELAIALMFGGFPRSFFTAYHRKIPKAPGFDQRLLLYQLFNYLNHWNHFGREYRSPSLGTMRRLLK

HsFN3K W219A = molecular target: T2, HsFN3K W219A (Homo sapiens, UniProt Q9H479, W219A); assay: Differential scanning fluorimetry; type: binding; conditions: DSF
T2 sequence (Q9H479 1-309 W219A): T1 sequence (Q9H479 1-309) with W219A

HsFN3K [2] = molecular target: T1, HsFN3K; assay: Microscale thermophoresis; type: binding; conditions: MST
HsFN3K H288A [3] = molecular target: T3, HsFN3K H288A (Homo sapiens, UniProt Q9H479, H288A); assay: Differential scanning fluorimetry; type: binding; conditions: DSF
T3 sequence (Q9H479 1-309 H288A): T1 sequence (Q9H479 1-309) with H288A

HsFN3K D234A [4] = molecular target: T4, HsFN3K D234A (Homo sapiens, UniProt Q9H479, D234A); assay: Microscale thermophoresis; type: binding; conditions: MST
T4 sequence (Q9H479 1-309 D234A): T1 sequence (Q9H479 1-309) with D234A

HsFN3K D217A [5] = molecular target: T5, HsFN3K D217A (Homo sapiens, UniProt Q9H479, D217A); assay: Differential scanning fluorimetry; type: binding; conditions: DSF
T5 sequence (Q9H479 1-309 D217A): T1 sequence (Q9H479 1-309) with D217A

HsFN3K D234A [6] = molecular target: T4, HsFN3K D234A; assay: Differential scanning fluorimetry; type: binding; conditions: DSF
HsFN3K H291A [7] = molecular target: T6, HsFN3K H291A (Homo sapiens, UniProt Q9H479, H291A); assay: Differential scanning fluorimetry; type: binding; conditions: DSF
T6 sequence (Q9H479 1-309 H291A): T1 sequence (Q9H479 1-309) with H291A

HsFN3K D217A [8] = molecular target: T5, HsFN3K D217A; assay: Microscale thermophoresis; type: binding
HsFN3K H291A [9] = molecular target: T6, HsFN3K H291A; assay: ADP-Glo kinase kinetics, HsFN3K H291A; type: biochemical; conditions: H291A mutant vs WT HsFN3K
Outline: (§1)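 E. coli BL21(DE3)-expressed human FN3K, MBP-His6 tag removed by TEV, at 0.5 μM. Reaction: 200 μM ATP, 10 mM MgCl2, 0–100 μM DMF, room temperature. Time points quenched with ADP-Glo reagent (40 min), then detection reagent (40 min). Luminescence converted to ADP by ATP-to-ADP conversion curves. v0 taken from the linear slope, then Michaelis–Menten fit. SEM from ≥2 independent experiments.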

HsFN3K H288A [10] = molecular target: T3, HsFN3K H288A; assay: ADP-Glo kinase kinetics, HsFN3K H288A; type: biochemical; conditions: H288A mutant vs WT HsFN3K
Outline: as §1

HsFN3K WT = molecular target: T7, HsFN3K WT (Homo sapiens, UniProt Q9H479); assay: Direct substrate phosphorylation assay; type: biochemical; conditions: glycated lysozyme 2mg/mL, 1 hour at 25°C (Figure S6D)
T7 sequence (Q9H479 1-309): T1 sequence (Q9H479 1-309)
Outline: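 Lysozyme glycated with ribose or glucose (1:1 molar, 3 or 28 days, 50°C). Reaction: 10 or 20 μM FN3K, 2 mg/mL glycated lysozyme, 5 mM HEPES pH 7, 5 mM MgCl2, 100 μM ATP, 1 h at 25°C. Quenched in Laemmli dye, run on SDS-PAGE, fixed in methanol/acetic acid. Stained with Pro-Q Diamond, destained in acetonitrile/sodium acetate pH 4, imaged at 602 nm […]. Coomassie restain for loading.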

[11] = molecular target: human Fructosamine-3-kinase (HsFN3K) (human) (UniProt Q9H479); assay: SEC
[12] = molecular target: human Fructosamine-3-kinase (HsFN3K) (human) (UniProt Q9H479); assay: intact protein LC-MS

Q: With `Nc1ncnc2c1ncn2[C@@H]1O[C@H](COP(=O)(O)OP(=O)(O)NP(=O)(O)O)[C@@H](O)[C@H]1O` [AMP-PNP, adenylyl-imidodiphosphate] as the compound, how does the “binding of ATP mimetic” value (HsFN3K [1]; HsFN3K WT (Figure S7)) read?
A: The value was “readily bound to HsFN3K”.

Q: Which “ligand binding by Tm shift” value (HsFN3K W219A) does the source give for `Nc1ncnc2c1ncn2[C@@H]1O[C@H](COP(=O)(O)OP(=O)(O)OP(=O)([O-])[O-])[C@@H](O)[C@H]1O.[Na+].[Na+]` [ATP, Adenosine-5-triphosphate disodium salt] here?
A: Its value is “retained the ability to bind ATP”.

Q: And the Kd (HsFN3K [2]; read-out: binding affinity (KD) for ATP, fluorescently labeled HsFN3K WT, 25°C)?
A: The Kd was 3.9 ± 3.4 µM.

Q: And the ATP binding (HsFN3K H288A [3])?
A: The ATP binding was “retained the ability to bind ATP”.

Q: And the “melting temperature (Tm) with ligand” value (HsFN3K [1]; HsFN3K WT, ligand 250 μM, apo Tm 56.9 ± 0.7°C)?
A: Its value is 63.2 ± 0.5 °C.

Q: And the “Tm increase versus HsFN3K alone” value (HsFN3K [1]; HsFN3K WT)?
A: The value was ~ 6 °C.

Q: And the “binding of ATP and DMF” value (HsFN3K D234A [4])?
A: Its value is “impaired binding”.

Q: And the “ligand binding by Tm shift” value (HsFN3K D217A [5])?
A: The value was “retained the ability to bind ATP”.

Q: And the “Tm shift in the presence of ATP or DMF individually or together” value (HsFN3K D234A [6])?
A: Its value is “no observable Tm shift”.

Q: And the ATP binding (HsFN3K H291A [7])?
A: Its ATP binding is “retained the ability to bind ATP”.

Q: What about the Kd (HsFN3K D217A [8]; read-out: binding affinity (KD) for ATP, MST) of the same compound?
A: The Kd was 3.5 ± 2.3 µM.

Q: Which results are given for `O=C(CN1CCOCC1)[C@@H](O)[C@H](O)[C@H](O)CO` [DMF, 1-Deoxy-1-morpholino-fructose]?
A: ligand binding by Tm shift (HsFN3K W219A): did not bind DMF; binding of DMF in the absence of ATP (HsFN3K [2]; HsFN3K WT, absence of ATP): did not bind DMF; Tm shift on DMF binding (HsFN3K H288A [3]): 0.6 °C; substrate (DMF) engagement in presence of AMP-PNP (HsFN3K [1]; HsFN3K WT, AMP-PNP instead of ATP (Figure S7)): prevented substrate engagement; melting temperature (Tm) with both ATP and DMF (HsFN3K [1]; HsFN3K WT, ATP+DMF 250 μM): 65.2 ± 0.6 °C; Tm shift of ATP and DMF compared to ATP alone (HsFN3K [1]; HsFN3K WT, DMF added with ATP): ~ 2 °C; Tm increase versus HsFN3K alone (HsFN3K [1]; HsFN3K WT): did not alter the Tm; binding of ATP and DMF (HsFN3K D234A [4]): impaired binding; ligand binding by Tm shift (HsFN3K D217A [5]): lost binding to DMF; increase of Km for DMF versus wildtype (HsFN3K H291A [9]): 3.5 fold; Tm shift in the presence of ATP or DMF individually or together (HsFN3K D234A [6]): no observable Tm shift; Tm shift on DMF binding (HsFN3K H291A [7]): 3.6 °C; binding of DMF (HsFN3K D217A [8]; MST): lost the ability to bind DMF; increase of Km for DMF versus wildtype (HsFN3K H288A [10]): 3 fold

Q: “glycated lysozyme: crystallization grade lysozyme incubated with ribose or glucose; protein substrate of FN3K” was tested. Which substrate phosphorylation (HsFN3K WT) did it give?
A: The substrate phosphorylation was “able to phosphorylate”.

Q: What does the source list for “human Fructosamine-3-kinase (HsFN3K) (from UniProt Q9H479 1-309) (enzyme)”?
A: stoichiometry N [11]: 2; stoichiometry N [12]: 2
